Measurements from ChEMBL document CHEMBL4152343, “Design, Synthesis, and Pharmacological Evaluation of Second-Generation Tetrahydroisoquinoline-Based CXCR4 Antagonists with Favorable ADME Properties” (J Med Chem, 2018).

Experiments:
[1] = biological target: Muscarinic acetylcholine receptor; experiment: Antagonist activity at mAChR in human CCRF-CEM cells assessed as inhibition of acetylcholine-induced calcium release preincubated for 25 mins followed by acetylcholine stimulation and measured for 90 secs by calcium flux assay; type: functional, cell-based
Procedure, shortened: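 Endogenous muscarinic receptors in CCRF-CEM cells (HBSS/HEPES/BSA buffer, 40,000 cells/well, dye-loaded 30 min at 37°C). Calcium flux recorded 90 s by FDSS. IC50 by 4-parameter logistic fit against an internal control compound; duplicate wells, single experiment.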

[2] = biological target: Cytochrome P450 2D6 (Homo sapiens, UniProt P10635); experiment: Inhibition of recombinant human CYP2D6 expressed in insect cells microsomes using AMMC as substrate preincubated for 30 mins followed by NADP addition and measured after 45 mins by fluorescence analysis; type: ADME
[3] = Metabolic stability in human liver microsomes assessed as parent compound remaining after 10 mins by LC-MS/MS analysis; type: ADME, microsome; conditions: read-out: Stability
Procedure, shortened: (§1)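 Compound depletion measured by LC/MS/MS after 10 min at 37 °C in liver microsome preparations (CYP450 and other NADP-dependent enzymes). Values are % of compound remaining; duplicates in a single experiment.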

[4] = Metabolic stability in mouse liver microsomes assessed as parent compound remaining after 10 mins by LC-MS/MS analysis; type: ADME, microsome; conditions: read-out: Stability; procedure, shortened: as §1
[5] = biological target: Cytochrome P450 3A4 (Homo sapiens, UniProt P08684); experiment: Inhibition of human CYP3A4; type: ADME
[6] = Permeability of compound at pH 7.4 by PAMPA; type: ADME; conditions: read-out: permeability
Procedure, shortened: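 Compound from 10 mM DMSO stock diluted 1:100 to 100 µM (1% DMSO) in pH 7.4 or pH 5.5 donor buffer, then filtered. Lipid-coated filter membrane with pH 7.4 acceptor buffer; incubated 4 h at room temperature. UV plate reading gives Pc. Duplicates in two independent experiments unless noted.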

[7] = biological target: T1, C-X-C chemokine receptor type 4 (Homo sapiens, UniProt P61073); experiment: Agonist activity at CXCR4 in human CCRF-CEM cells assessed as induction of calcium release incubated for 25 mins by calcium flux assay; type: functional, cell-based
Procedure, shortened: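 CCRF-CEM T lymphoblasts (endogenous CXCR4) in HBSS/20 mM HEPES/0.1% fatty-acid-free BSA, 40,000 cells/well, dye-loaded 30 min at 37°C, then 15 min at room temperature. Compounds added at final 25,000–0.423 nM (0.5% DMSO) and calcium flux read by FDSS for 90 s.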

[8] = biological target: T1, C-X-C chemokine receptor type 4; experiment: Antagonist activity at CXCR4 in human CCRF-CEM cells assessed as inhibition of SDF-1alpha-induced calcium release preincubated for 25 mins followed by SDF-1alpha stimulation and measured for 90 secs by calcium flux assay; type: functional, cell-based

Sequence of Cytochrome P450 2D6 (P10635 whole entry): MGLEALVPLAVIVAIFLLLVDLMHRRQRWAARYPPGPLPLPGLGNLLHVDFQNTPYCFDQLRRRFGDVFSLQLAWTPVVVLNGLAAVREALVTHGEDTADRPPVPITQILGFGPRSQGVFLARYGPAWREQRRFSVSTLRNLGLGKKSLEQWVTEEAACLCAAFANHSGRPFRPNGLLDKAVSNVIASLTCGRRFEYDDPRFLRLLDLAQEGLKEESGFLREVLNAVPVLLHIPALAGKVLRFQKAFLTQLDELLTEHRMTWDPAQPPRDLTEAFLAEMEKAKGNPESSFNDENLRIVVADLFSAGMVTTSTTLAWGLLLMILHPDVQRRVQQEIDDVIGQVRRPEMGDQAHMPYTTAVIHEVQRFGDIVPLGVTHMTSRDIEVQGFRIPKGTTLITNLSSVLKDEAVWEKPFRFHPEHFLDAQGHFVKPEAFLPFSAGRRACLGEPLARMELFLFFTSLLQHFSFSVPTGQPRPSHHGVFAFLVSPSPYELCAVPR
T1 sequence (P61073 whole entry): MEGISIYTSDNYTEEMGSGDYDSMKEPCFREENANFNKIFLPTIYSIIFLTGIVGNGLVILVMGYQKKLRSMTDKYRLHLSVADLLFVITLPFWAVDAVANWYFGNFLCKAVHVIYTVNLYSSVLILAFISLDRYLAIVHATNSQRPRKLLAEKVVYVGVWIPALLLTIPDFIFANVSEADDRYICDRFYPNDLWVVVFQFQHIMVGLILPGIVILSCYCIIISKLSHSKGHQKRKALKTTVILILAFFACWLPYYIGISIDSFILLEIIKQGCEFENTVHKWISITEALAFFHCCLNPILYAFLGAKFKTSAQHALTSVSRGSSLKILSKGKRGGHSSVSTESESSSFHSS
Sequence of Cytochrome P450 3A4 (P08684 whole entry): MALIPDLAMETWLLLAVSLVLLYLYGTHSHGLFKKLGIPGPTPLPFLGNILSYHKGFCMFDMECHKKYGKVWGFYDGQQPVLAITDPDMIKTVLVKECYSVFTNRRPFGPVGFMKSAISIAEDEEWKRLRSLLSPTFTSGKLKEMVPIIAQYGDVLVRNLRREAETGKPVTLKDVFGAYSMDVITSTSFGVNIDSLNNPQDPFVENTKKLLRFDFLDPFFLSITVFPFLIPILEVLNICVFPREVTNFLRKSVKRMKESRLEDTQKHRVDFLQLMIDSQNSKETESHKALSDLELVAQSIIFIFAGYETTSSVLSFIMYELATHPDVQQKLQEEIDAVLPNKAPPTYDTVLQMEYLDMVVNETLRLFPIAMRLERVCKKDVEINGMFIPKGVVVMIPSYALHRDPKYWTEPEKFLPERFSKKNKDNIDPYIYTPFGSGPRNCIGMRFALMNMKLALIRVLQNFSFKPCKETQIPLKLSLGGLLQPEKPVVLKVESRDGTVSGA

Row | Compound | IC50 [1] | IC50 [2] | remaining at 10 min [3] | remaining at 10 min [4] | IC50 [5] | Papp [6] | EC50 [7] | IC50 [8]
1 | CN(C[C@H]1Cc2c(cccc2N2CCN(C3COC3)CC2)CN1)[C@H]1CCCc2cccnc21 | > 16.7 µM | > 20 µM | 83.1% | 50.8% | > 20 µM | 72.5 ×10⁻⁶ cm/s | > 30 µM | 
2 | Cc1cnc2c(c1)CCC[C@@H]2N(C)C[C@H]1Cc2c(cccc2N2CCNCC2)CN1 | > 16.7 µM | > 20 µM | 100% |  | > 20 µM | 0.9 ×10⁻⁶ cm/s | > 30 µM | 
3 | Cc1cccnc1CN(C)C[C@H]1Cc2c(cccc2N2CCNCC2)CN1 | 11.1 µM | 100 µM | 69.2% |  | 1.42 µM | 19.3 ×10⁻⁶ cm/s | > 30 µM | 
4 | Cc1ccc(CN(C)C[C@H]2Cc3c(cccc3N3CCNCC3)CN2)nc1 | 9.56 µM | 100 µM | 76.8% |  | > 20 µM | 22.5 ×10⁻⁶ cm/s | > 30 µM | 
5 | CN1Cc2cccc(N3CCNCC3)c2C[C@@H]1CN(C)[C@H]1CCCc2cccnc21 | 26.3 µM | > 20 µM | 100% | 100% | > 20 µM | 0.3 ×10⁻⁶ cm/s | > 30 µM | 
6 | Cc1cnc(CN(C)C[C@H]2Cc3c(cccc3N3CCNCC3)CN2)c(C)c1 | 15.4 µM | > 20 µM |  |  | > 20 µM |  | > 30 µM | 
7 | FC1(F)CCC(CN(C[C@H]2Cc3c(cccc3N3CCNCC3)CN2)[C@H]2CCCc3cccnc32)CC1 | > 33.3 µM | 8.45 µM | 68.6% | 76.6% | 5.62 µM |  | > 30 µM | 
8 | CN1CCN(c2cccc3c2C[C@H](CN2CCC[C@H]4CCc5cccnc5[C@H]42)NC3)CC1 | > 16.7 µM | > 20 µM | 67.8% |  | > 20 µM | 32.3 ×10⁻⁶ cm/s | > 30 µM | 
9 | c1cnc2c(c1)CCC[C@@H]2N(CC1CC1)C[C@H]1Cc2c(cccc2N2CCNCC2)CN1 | 21.6 µM | 8.57 µM | 82.1% | 88.3% | > 20 µM | 8.7 ×10⁻⁶ cm/s | > 30 µM | 

The remaining lines, values ahead:

Row | IC50 [1] | IC50 [2] | remaining at 10 min [3] | remaining at 10 min [4] | IC50 [5] | Papp [6] | EC50 [7] | IC50 [8] | Compound
10 | 17.9 µM | > 20 µM | 100% | 44% | > 20 µM |  | > 30 µM |  | CN(C[C@H]1Cc2c(cccc2N2CCNC(C)(C)C2)CN1)[C@H]1CCCc2cccnc21
11 | 15.1 µM | > 20 µM | 24.6% | 39.6% | > 20 µM | 14.2 ×10⁻⁶ cm/s | > 30 µM |  | C[C@@H]1CN(c2cccc3c2C[C@H](CN(C)[C@H]2CCCc4cccnc42)NC3)C[C@H](C)N1C
12 | > 16.7 µM | > 20 µM | 100% | 95.9% | > 20 µM |  | > 30 µM |  | CN(C[C@H]1Cc2c(cccc2N2C[C@H]3C[C@@H]2CN3)CN1)[C@H]1CCCc2cccnc21
13 | > 16.7 µM | > 20 µM | 36.6% | 40.1% | > 20 µM | 16.7 ×10⁻⁶ cm/s | > 30 µM |  | CN(C[C@H]1Cc2c(cccc2N2CCN3CCC[C@H]3C2)CN1)[C@H]1CCCc2cccnc21
14 | > 16.7 µM | > 20 µM | 100% | 36.3% | > 20 µM |  | > 30 µM | 0.146 µM | CN(C[C@H]1Cc2c(cccc2N2C[C@@H]3C[C@H]2CN3)CN1)[C@H]1CCCc2cccnc21
15 | > 33.3 µM | > 20 µM | 75.8% | 17% | > 20 µM | 99.6 ×10⁻⁶ cm/s | > 30 µM |  | CN1CCN(c2cccc3c2C[C@H](CN(C)[C@H]2CCCc4cccnc42)NC3)CC1
